# Measured values: ChEMBL document CHEMBL3085701, “Optimization of novel indole-2-carboxamide inhibitors of neurotropic alphavirus replication” (J Med Chem, 2013)
# Assays:
# [1] = system: Western equine encephalitis virus; assay: Antiviral activity against Western equine encephalomyelitis virus infected in human BE(2)-C cells assessed as inhibition of viral RNA replication after 18 to 20 hrs by luciferase reporter gene assay; assay type: functional, cell-based
# [2] = Kinetic solubility of the compound; assay type: physicochemical
# [3] = Cytotoxicity against human BE(2)-C cells after 18 to 20 hrs by MTT assay; assay type: cell-based
# [4] = biological target: MDR1 (ABCB1, P-glycoprotein) (Homo sapiens, UniProt P08183); assay: Inhibition of human MDR1 expressed in MDCK2 cells assessed as increase of rhodamine 123 uptake at 30 uM up to 240 mins relative to control; assay type: ADME, cell-based, MDCK-II; details: MDCK2 cells expressing human MDR1, probe rhodamine 123
# Summary of the method: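 Confluent MDR1-MDCKII cells (human Pgp-transfected) given fresh DMEM with 10 μM rhodamine 123, plus vehicle, tariquidar (5 μM) or compound (30 μM). Uptake at 37°C from 1 to 240 min, stopped by ice-cold PBS washes. Fluorescence read at ex 525/em 560-640 nm. Result expressed as % of same-day tariquidar effect, (Cav−Cveh)*100/(Ctar−Cveh). Triplicates on ≥3 occasions.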
# Fort Morgan virus = assay: Antiviral activity against Fort Morgan virus infected in human BE(2)-C cells assessed as reduction of viral titer at 25 uM after 24 hrs by plaque reduction assay (reference value: 47.1 +/- 10.5 x 10^6 pfu/ml); assay type: functional
# [5] = Cytotoxicity against human BE(2)-C cells assessed as cell viability at 25 uM after 24 hrs by MTT assay relative to control; assay type: cell-based; details: read-out: Activity
# [6] = Half life in Balb-C mouse liver microsomes; assay type: ADME, Microsome
# Summary of the method: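 Compound incubated with Balb-C mouse liver microsomes, and half-life determined for oxidative metabolism. Values are means of ≥2 independent incubations.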
# MDR1 (ABCB1, P-glycoprotein), sequence (P08183 whole entry): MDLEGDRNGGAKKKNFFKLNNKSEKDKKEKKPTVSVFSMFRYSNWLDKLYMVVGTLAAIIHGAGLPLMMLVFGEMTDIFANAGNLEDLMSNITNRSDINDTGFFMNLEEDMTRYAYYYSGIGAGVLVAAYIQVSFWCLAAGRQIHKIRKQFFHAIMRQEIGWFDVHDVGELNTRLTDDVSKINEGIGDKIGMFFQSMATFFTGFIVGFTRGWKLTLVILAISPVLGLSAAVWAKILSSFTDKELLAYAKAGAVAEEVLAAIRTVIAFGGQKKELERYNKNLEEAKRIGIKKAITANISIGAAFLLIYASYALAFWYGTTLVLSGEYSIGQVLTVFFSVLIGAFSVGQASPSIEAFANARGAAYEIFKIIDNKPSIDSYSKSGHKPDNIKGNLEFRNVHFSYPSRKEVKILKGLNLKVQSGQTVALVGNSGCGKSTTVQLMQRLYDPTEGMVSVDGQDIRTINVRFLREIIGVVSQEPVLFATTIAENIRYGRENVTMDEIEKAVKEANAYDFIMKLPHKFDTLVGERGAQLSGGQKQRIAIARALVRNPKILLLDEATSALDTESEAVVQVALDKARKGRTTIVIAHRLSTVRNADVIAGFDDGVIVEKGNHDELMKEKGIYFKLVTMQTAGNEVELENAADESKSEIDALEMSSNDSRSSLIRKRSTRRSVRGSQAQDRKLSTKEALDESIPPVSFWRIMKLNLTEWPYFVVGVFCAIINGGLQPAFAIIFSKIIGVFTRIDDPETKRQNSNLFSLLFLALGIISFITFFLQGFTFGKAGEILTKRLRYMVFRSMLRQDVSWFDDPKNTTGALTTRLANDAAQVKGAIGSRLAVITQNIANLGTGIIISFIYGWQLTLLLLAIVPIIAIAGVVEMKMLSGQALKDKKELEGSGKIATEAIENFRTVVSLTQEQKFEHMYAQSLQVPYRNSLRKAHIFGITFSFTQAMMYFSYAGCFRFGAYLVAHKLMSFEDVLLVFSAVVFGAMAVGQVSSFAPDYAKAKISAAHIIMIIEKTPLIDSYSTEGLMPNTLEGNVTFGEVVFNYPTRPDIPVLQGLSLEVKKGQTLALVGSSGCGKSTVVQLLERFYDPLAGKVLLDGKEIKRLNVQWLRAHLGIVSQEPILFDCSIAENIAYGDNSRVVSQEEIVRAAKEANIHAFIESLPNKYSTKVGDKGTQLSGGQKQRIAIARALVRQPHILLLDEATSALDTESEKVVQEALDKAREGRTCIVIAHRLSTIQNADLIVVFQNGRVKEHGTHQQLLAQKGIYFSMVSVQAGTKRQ
Structure (SMILES),IC50 [1] [µM],CC50 ([3]; BE(2)-C cells) [µM],"inhibition at 4 h, 30 µM [4] [%]",CC50 ([3]; be(2)-c) [µM],other results
O=C(NCc1ccco1)C1CCN(C(=O)c2cc3sccc3n2Cc2ccc(F)cc2)CC1,23.7,,,,
O=C(NCc1ccncc1)C1CCN(C(=O)c2cc3ccccc3n2Cc2ccc(Cl)cc2)CC1,6.8,> 100,25.9,,Kinetic_solubility [2]: 31 µM
O=C(NCc1cccnc1)C1CCN(C(=O)c2cc3ccccc3n2Cc2ccc(Cl)cc2)CC1,11.4,,,,
O=C(NCCc1ccncc1)C1CCN(C(=O)NCCc2ccc(Cl)cc2)CC1,40.9,> 100,,,Kinetic_solubility [2]: 250 µM
Cn1c(C(=O)N2CCC(C(=O)NCCc3ccncc3)CC2)cc2ccccc21,> 50,> 50,,,
O=C(NCCc1ccncc1)C1CCN(C(=O)c2cc3ccccc3n2Cc2ccccc2)CC1,1.6,,11.7,45.6,"Activity (Fort Morgan virus): 6.8 ×10⁶ PFU/ml; viability at 24 h, 25 µM [5]: 79.4%; Kinetic_solubility [2]: 31 µM; t1/2 [6]: 77.9 min"
O=C(NCCc1ccncc1)C1CCN(C(=O)c2cc3ccc(F)cc3n2Cc2ccc(Cl)cc2)CC1,0.6,,30.8,43.1,"Activity (Fort Morgan virus): 1.6 ×10⁶ PFU/ml; viability at 24 h, 25 µM [5]: 69.2%"
O=C(NCCc1ccncc1)C1CCN(C(=O)c2cc3cc(F)ccc3n2Cc2ccc(Cl)cc2)CC1,0.9,,42.6,52.5,Kinetic_solubility [2]: 31 µM
O=C(NCCc1ccncc1)C1CCN(C(=O)c2cc(F)cn2Cc2ccc(Cl)cc2)CC1,0.9,,,8,Kinetic_solubility [2]: 125 µM
CC(C)c1ccc(CCNC(=O)C2CCN(C(=O)c3cc4ccccc4n3Cc3ccc(Cl)cc3)CC2)cc1,10.8,,,27.2,
O=C(c1cc2ccccc2n1Cc1ccc(Cl)cc1)N1CCC(C(=O)N2CCC[C@H]2CO)CC1,30.6,,,98.9,
CN(C)C(=O)C1CCN(C(=O)c2cc3ccccc3n2Cc2ccc(Cl)cc2)CC1,10.5,> 100,23.2,,Kinetic_solubility [2]: 62 µM
O=C(c1cc2ccccc2n1Cc1ccc(Cl)cc1)N1CCC(C(=O)N2CCCC2)CC1,22.2,,,65.6,
O=C(c1cc2ccccc2n1Cc1ccc(Cl)cc1)N1CCC(C(=O)N2CCOCC2)CC1,12.8,> 100,,,
CN(Cc1ccccc1)C(=O)C1CCN(C(=O)c2cc3ccccc3n2Cc2ccc(Cl)cc2)CC1,16.9,,,87,
CN(Cc1ccccc1)C(=O)C1CCN(C(=O)c2cc3ccccc3n2Cc2ccc([N+](=O)[O-])cc2)CC1,61.3,> 100,,,
CN(Cc1ccccc1)C(=O)C1CCN(C(=O)c2cc3ccccc3n2Cc2ccc(C#N)cc2)CC1,95.9,> 100,,,
COc1ccc(Cn2c(C(=O)N3CCC(C(=O)N(C)Cc4ccccc4)CC3)cc3ccccc32)cc1,16.5,,,99.2,
CC(=O)n1c(C(=O)N2CCC(C(=O)N(C)Cc3ccccc3)CC2)cc2ccccc21,> 50,> 50,,,
COCCn1c(C(=O)N2CCC(C(=O)N(C)Cc3ccccc3)CC2)cc2ccccc21,> 50,> 50,,,
CC(C)Cn1c(C(=O)N2CCC(C(=O)N(C)Cc3ccccc3)CC2)cc2ccccc21,27.9,,,58.2,
CN(Cc1ccccc1)C(=O)C1CCN(C(=O)c2cc3ccccc3n2Cc2ccccc2)CC1,17,,,64.8,

Structure (SMILES),IC50 [1] [µM],CC50 ([3]; BE(2)-C cells) [µM],"inhibition at 4 h, 30 µM [4] [%]",CC50 ([3]; be(2)-c) [µM],other results
CN(Cc1ccccc1)C(=O)C1CCN(C(=O)c2cc3ccccc3n2Cc2ccncc2)CC1,24.2,,,80.3,
CN(Cc1ccccc1)C(=O)C1CCN(C(=O)c2cc3ccccc3n2Cc2ccc(C(F)(F)F)cc2)CC1,35.1,,,90.3,
O=C(NCCc1ccncc1)C1CCN(C(=O)c2nccn2Cc2ccc(Cl)cc2)CC1,> 50,> 50,0.13,,solubility kinetic ([2]; read-out: Kinetic_solubility): > 500 µM
O=C(NCCc1ccncc1)C1CCN(C(=O)c2nc3ccccc3n2Cc2ccc(Cl)cc2)CC1,4.1,,6.9,74.6,"Activity (Fort Morgan virus): 16.4 ×10⁶ PFU/ml; viability at 24 h, 25 µM [5]: 69.7%; Kinetic_solubility [2]: 63 µM; t1/2 [6]: 43 min"
O=C(NCc1ccccc1)C1CCN(C(=O)c2cc3ccccc3n2Cc2ccc(Cl)cc2)CC1,15.6,,,,
C[C@@H](NC(=O)C1CCN(C(=O)c2cc3ccccc3n2Cc2ccc(Cl)cc2)CC1)c1ccncc1,0.6,,35.9,92.3,"Activity (Fort Morgan virus): 6.4 ×10⁶ PFU/ml; viability at 24 h, 25 µM [5]: 65.5%; t1/2 [6]: 23.4 min"
CN1CCN(C(=O)C2CCN(C(=O)c3cc4ccccc4n3Cc3ccc(Cl)cc3)CC2)CC1,31.4,,,75.6,
CN1CCC(CNC(=O)C2CCN(C(=O)c3cc4ccccc4n3Cc3ccc(Cl)cc3)CC2)CC1,> 50,> 50,,,
Cn1ccc(CNC(=O)C2CCN(C(=O)c3cc4ccccc4n3Cc3ccc(Cl)cc3)CC2)n1,76.9,> 100,,,
Cn1cnc(CNC(=O)C2CCN(C(=O)c3cc4ccccc4n3Cc3ccc(Cl)cc3)CC2)c1,> 50,> 50,,,
O=C(NCCc1cccnc1)C1CCN(C(=O)c2cc3ccccc3n2Cc2ccc(Cl)cc2)CC1,5.3,,30.1,39.4,
O=C(NCCc1ccccn1)C1CCN(C(=O)c2cc3ccccc3n2Cc2ccc(Cl)cc2)CC1,22.4,,21.9,86.2,
O=C(NCCCc1ccncc1)C1CCN(C(=O)c2cc3ccccc3n2Cc2ccc(Cl)cc2)CC1,31.9,,35.2,71.5,Kinetic_solubility [2]: 16 µM
CC(CNC(=O)C1CCN(C(=O)c2cc3ccccc3n2Cc2ccc(Cl)cc2)CC1)c1ccncc1 (stereo unspecified),1.7,,25.4,98.2,"Activity (Fort Morgan virus): 13.3 ×10⁶ PFU/ml; viability at 24 h, 25 µM [5]: 74%"
CC(C)(Cc1ccncc1)NC(=O)C1CCN(C(=O)c2cc3ccccc3n2Cc2ccc(Cl)cc2)CC1,19.3,43.6,,,
CN(CCc1ccncc1)C(=O)C1CCN(C(=O)c2cc3ccccc3n2Cc2ccc(Cl)cc2)CC1,1.6,,72,47.9,
O=C(NCC1COc2cnccc21)C1CCN(C(=O)c2cc3ccccc3n2Cc2ccc(Cl)cc2)CC1 (stereo unspecified),3.6,,47,75.8,
O=C(NCCn1ccnc1)C1CCN(C(=O)c2cc3ccccc3n2Cc2ccc(Cl)cc2)CC1,4.9,,15.1,99.6,"Activity (Fort Morgan virus): 15.8 ×10⁶ PFU/ml; viability at 24 h, 25 µM [5]: 70.3%; Kinetic_solubility [2]: 31 µM; t1/2 [6]: 14.3 min"
COc1cccc(CCNC(=O)C2CCN(C(=O)c3cc4ccccc4n3Cc3ccc(Cl)cc3)CC2)c1,11.1,> 100,,,
O=C(NCCc1ccc(F)cc1)C1CCN(C(=O)c2cc3ccccc3n2Cc2ccc(Cl)cc2)CC1,21.4,,,18.6,
COc1ccc(CCNC(=O)C2CCN(C(=O)c3cc4ccccc4n3Cc3ccc(Cl)cc3)CC2)cc1,15.5,,,11.3,
O=C(NCCc1ccc(Cl)cc1)C1CCN(C(=O)c2cc3ccccc3n2Cc2ccc(Cl)cc2)CC1,8.1,,,40.4,
